# Reference: ChEMBL document CHEMBL2034932, “2-Anilino-4-(benzimidazol-2-yl)pyrimidines--a multikinase inhibitor scaffold with antiproliferative activity toward cancer cell lines” (Eur J Med Chem, 2012)
# Counter-ions that a name gives are not always drawn.
# Assays:
# SW-620 = test: Antiproliferative activity against human SW620 cells after 48 hrs by SRB assay; type: functional; conditions: SW-620, 48 h
# In short: (§1)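 Run in the NCI screen of about 60 human tumour cell lines. Cells were exposed to compound for 48 h at five concentrations from 10^-8 to 10^-4 M, then fixed and stained for protein with sulforhodamine B. Absorbance was read at 515 nm. Percent growth was calculated from time-zero, untreated-control and treated readings, and replicate experiments were averaged.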
# MDA-MB-435 = test: Antiproliferative activity against human MDA-MB-435 cells after 48 hrs by SRB assay; type: functional; conditions: MDA-MB-435, 48 h; in short: as §1
# OVCAR-3 = test: Antiproliferative activity against human OVCAR3 cells after 48 hrs by SRB assay; type: functional; conditions: OVCAR-3, 48 h; in short: as §1
# CAKI-1 = test: Antiproliferative activity against human CAKI-1 cells after 48 hrs by SRB assay; type: functional; conditions: CAKI-1, 48 h; in short: as §1
# MCF7 = test: Antiproliferative activity against human MCF7 cells after 48 hrs by SRB assay; type: functional; conditions: MCF7, 48 h; in short: as §1
# EKVX = test: Antiproliferative activity against human EKVX cells after 48 hrs by SRB assay; type: functional; in short: as §1
# HT-29 = test: Antiproliferative activity against human HT-29 cells after 48 hrs by SRB assay; type: functional; conditions: HT-29, 48 h; in short: as §1
# SNB-19 = test: Antiproliferative activity against human SNB19 cells after 48 hrs by SRB assay; type: functional; conditions: SNB-19, 48 h; in short: as §1
# UACC-257 = test: Antiproliferative activity against human UACC257 cells after 48 hrs by SRB assay; type: functional; conditions: UACC-257, 48 h; in short: as §1
# TK-10 = test: Antiproliferative activity against human TK10 cells after 48 hrs by SRB assay; type: functional; conditions: TK-10, 48 h; in short: as §1
# [1] = target: RAC-alpha serine/threonine-protein kinase (Homo sapiens, UniProt P31749); test: Inhibition of recombinant AKT1 using GSK3 as substrate assessed as inhibition of [33P]Phosphate incorporation into substrate after 80 mins by scintillation counting
# Chain of RAC-alpha serine/threonine-protein kinase (P31749 whole entry): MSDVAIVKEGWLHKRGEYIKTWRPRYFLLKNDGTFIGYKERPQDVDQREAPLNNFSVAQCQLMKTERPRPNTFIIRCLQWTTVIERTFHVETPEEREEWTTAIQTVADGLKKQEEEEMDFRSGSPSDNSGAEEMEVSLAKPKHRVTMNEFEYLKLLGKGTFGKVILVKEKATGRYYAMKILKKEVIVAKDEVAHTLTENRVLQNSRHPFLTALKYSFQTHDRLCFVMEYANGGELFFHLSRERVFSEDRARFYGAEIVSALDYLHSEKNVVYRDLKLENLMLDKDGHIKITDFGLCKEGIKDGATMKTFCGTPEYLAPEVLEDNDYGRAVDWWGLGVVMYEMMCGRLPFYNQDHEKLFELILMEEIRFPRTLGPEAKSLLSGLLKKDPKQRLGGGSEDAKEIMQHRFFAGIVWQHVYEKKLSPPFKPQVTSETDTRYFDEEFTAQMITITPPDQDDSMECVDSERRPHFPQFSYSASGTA
# In short: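 Recombinant AKT1 was assayed radiometrically with [33P]-ATP (about 5×10^5 cpm/well) and GSK3(14-27) substrate at 2000 ng/50 µL. Buffer was 60 mM HEPES-NaOH pH 7.5 with 3 mM MgCl2 and 3 mM MnCl2, and compound was added in 10% DMSO. After 80 min at 30 °C the reaction was stopped with 2% phosphoric acid, washed with 0.9% NaCl and 33P incorporation counted by scintillation.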
# Aurora kinase B = Aurora kinase B (Homo sapiens, UniProt Q96GD4); test: Inhibition of recombinant Aurora B using tetra(LRRWSLG) as substrate assessed as inhibition of [33P]Phosphate incorporation into substrate after 80 mins by scintillation counting
# Chain of Aurora kinase B (Q96GD4 whole entry): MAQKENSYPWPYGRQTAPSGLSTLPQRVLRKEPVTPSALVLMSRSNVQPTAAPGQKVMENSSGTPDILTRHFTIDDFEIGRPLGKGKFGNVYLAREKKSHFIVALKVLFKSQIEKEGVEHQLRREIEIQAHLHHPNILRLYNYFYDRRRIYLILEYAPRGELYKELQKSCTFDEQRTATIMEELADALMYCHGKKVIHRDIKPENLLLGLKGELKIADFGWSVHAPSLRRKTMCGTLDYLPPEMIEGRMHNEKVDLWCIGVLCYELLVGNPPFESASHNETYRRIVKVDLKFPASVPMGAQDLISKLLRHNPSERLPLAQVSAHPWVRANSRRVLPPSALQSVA
# Focal adhesion kinase 1 = Focal adhesion kinase 1 (Homo sapiens, UniProt Q05397); test: Inhibition of recombinant FAK using poly(Glu,Tyr)4 as substrate assessed as inhibition of [33P]Phosphate incorporation into substrate after 80 mins by scintillation counting
# Chain of Focal adhesion kinase 1 (Q05397 whole entry): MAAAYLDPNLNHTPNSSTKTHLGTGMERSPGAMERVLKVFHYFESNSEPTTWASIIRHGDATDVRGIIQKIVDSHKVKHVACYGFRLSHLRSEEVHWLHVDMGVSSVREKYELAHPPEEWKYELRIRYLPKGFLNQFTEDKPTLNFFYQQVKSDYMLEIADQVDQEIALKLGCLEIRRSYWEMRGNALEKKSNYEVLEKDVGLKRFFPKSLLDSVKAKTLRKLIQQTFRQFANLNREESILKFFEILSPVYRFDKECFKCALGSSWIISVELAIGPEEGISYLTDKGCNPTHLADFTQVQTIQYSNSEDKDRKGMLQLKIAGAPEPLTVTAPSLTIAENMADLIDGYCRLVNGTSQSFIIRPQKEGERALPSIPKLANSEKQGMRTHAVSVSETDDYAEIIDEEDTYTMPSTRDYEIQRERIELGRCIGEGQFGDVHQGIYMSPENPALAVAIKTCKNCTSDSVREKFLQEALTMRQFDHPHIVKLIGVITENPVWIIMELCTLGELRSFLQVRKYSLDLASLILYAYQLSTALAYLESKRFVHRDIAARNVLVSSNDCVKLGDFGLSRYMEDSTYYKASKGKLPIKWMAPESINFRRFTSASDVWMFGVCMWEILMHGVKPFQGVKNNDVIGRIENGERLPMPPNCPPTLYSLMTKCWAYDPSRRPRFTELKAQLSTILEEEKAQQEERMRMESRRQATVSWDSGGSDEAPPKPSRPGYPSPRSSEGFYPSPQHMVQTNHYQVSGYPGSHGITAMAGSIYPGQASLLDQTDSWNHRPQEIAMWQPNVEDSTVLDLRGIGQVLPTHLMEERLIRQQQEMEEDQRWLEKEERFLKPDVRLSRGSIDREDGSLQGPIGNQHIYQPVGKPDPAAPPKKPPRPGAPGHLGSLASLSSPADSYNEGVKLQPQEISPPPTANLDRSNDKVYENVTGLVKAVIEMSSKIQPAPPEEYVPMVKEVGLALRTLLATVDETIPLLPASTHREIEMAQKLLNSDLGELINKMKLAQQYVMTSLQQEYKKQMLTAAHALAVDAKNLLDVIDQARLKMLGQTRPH
# [2] = target: Serine/threonine-protein kinase PLK1 (Homo sapiens, UniProt P53350); test: Inhibition of recombinant PLK1 using RBERCHKtide as substrate assessed as inhibition of [33P]Phosphate incorporation into substrate after 80 mins by scintillation counting
# Chain of Serine/threonine-protein kinase PLK1 (P53350 whole entry): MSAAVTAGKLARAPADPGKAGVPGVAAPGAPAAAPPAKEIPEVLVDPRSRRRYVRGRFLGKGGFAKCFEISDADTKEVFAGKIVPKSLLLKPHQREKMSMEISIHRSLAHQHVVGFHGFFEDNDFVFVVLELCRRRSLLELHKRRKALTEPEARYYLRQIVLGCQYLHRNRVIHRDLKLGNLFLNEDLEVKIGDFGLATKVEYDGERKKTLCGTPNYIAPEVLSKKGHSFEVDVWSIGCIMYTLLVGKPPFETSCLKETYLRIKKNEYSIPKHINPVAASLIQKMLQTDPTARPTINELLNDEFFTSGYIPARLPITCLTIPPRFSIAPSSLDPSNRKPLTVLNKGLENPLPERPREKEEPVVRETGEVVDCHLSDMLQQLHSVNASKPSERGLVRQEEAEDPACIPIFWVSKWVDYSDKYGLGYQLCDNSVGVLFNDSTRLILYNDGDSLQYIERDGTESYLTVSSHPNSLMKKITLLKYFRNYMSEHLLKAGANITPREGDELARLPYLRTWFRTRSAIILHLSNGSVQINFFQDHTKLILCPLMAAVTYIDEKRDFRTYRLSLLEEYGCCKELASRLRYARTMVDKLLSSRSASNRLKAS
# In short: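 PLK1 (recombinant) was phosphorylating RBER-CHKtide at 2000 ng/50 µL with [33P]-ATP (about 5×10^5 cpm/well). Buffer was 60 mM HEPES-NaOH pH 7.5 with 3 mM MgCl2 and 3 mM MnCl2. After 80 min at 30 °C, 2% phosphoric acid stopped the reaction and wells were washed with saline. Incorporated 33P was counted, with residual activity relative to enzyme-free and inhibitor-free controls.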
GI50 (SW-620) [µM],GI50 (MDA-MB-435) [µM],GI50 (OVCAR-3) [µM],GI50 (MCF7) [µM],GI50 (HT-29) [µM],IC50 [1] [µM],IC50 (Aurora kinase B) [µM],IC50 (Focal adhesion kinase 1) [µM],IC50 [2] [µM],SMILES,GI50 (CAKI-1) [µM],GI50 (EKVX) [µM],GI50 (SNB-19) [µM],GI50 (UACC-257) [µM],GI50 (TK-10) [µM]
3.2,2,3.2,2.5,2.5,,,,,CNC(=O)c1cc(Oc2ccc(NC(=O)Nc3ccc(Cl)c(C(F)(F)F)c3)cc2)ccn1 [SORAFENIB TOSYLATE],3.2,2.5,3.2,2,5
0.44,0.2,0.55,0.79,3.4,> 100,3,0.64,,COc1ccc(Nc2ncc3c(n2)-c2ccccc2NC(=O)C3)cc1O,0.15,4.1,21,19,4.1
0.62,0.19,0.93,0.47,27,> 100,6,,1.2,COc1ccc(Nc2nccc(-c3nc4ccccc4n3C)n2)cc1O,0.86,17,10,5.5,26
